Data on nine compounds can be found in ChEMBL document CHEMBL1132280, “Discovery of potent and selective SH2 inhibitors of the tyrosine kinase ZAP-70” (J Med Chem, 1999).

Parameters in all cases: species or system Escherichia coli
Assay [1] addresses T1, Tyrosine-protein kinase ZAP-70 (Homo sapiens, UniProt P43403).
T1 sequence (P43403 whole entry): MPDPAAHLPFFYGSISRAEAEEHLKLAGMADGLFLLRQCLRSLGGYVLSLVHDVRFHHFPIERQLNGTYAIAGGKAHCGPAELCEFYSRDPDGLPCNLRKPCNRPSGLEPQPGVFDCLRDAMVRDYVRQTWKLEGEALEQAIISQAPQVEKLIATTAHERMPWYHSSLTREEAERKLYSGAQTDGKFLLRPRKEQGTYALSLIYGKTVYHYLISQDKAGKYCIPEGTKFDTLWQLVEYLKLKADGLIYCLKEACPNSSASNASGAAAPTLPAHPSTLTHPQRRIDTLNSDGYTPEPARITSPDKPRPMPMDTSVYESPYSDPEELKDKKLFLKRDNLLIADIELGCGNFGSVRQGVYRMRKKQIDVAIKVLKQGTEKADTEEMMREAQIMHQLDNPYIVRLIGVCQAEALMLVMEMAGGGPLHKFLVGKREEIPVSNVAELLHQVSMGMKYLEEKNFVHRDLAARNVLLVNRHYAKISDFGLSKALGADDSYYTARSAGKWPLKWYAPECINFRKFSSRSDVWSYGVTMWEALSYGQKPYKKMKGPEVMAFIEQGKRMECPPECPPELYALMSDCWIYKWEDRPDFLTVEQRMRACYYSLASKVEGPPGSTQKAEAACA
The assay can be described thus: Binding affinity against SH2 domain of Zeta-chain (TCR) associated protein kinase 70 kDa.

Assay [2] addresses Proto-oncogene tyrosine-protein kinase Src (Homo sapiens, UniProt P12931). The assay can be described thus: Binding affinity against Src SH2 domain.
Assay [3] has as its target Tyrosine-protein kinase SYK (Homo sapiens, UniProt P43405). The assay can be described thus: Binding affinity against Syk protein tyrosine kinase SH2 domain.
Assay [4] addresses Growth factor receptor-bound protein 2 (Homo sapiens, UniProt P62993). The assay can be described thus: Binding affinity against Growth factor receptor bound protein 2. The method in brief: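 Fluorescence polarization competition assay using human Grb2 SH2 (residues 55–152), expressed in E. coli BL21(DE3) and purified on phosphotyrosine-agarose. Compounds were serially diluted 1:2 across 1000–0.04 μM in 20 mM phosphate pH 7.4 with 100 mM NaCl, 10 mM DTT, 4% DMSO, 1 mM EDTA and 0.1% bovine γ-globulin. They were added to 1.25 µM protein premixed with 20 nM fluorescein-labelled peptide (ex 485/em 530 nm). IC50 was taken from percent tracer bound relative to vehicle, as the mean of ≥3 experiments.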

Square brackets hold non-standard residues; d marks the D form. Peptide text beside a SMILES is read from it. pY = N[C@@H](Cc1ccc(OP(=O)(O)O)cc1)C(=O)O

Sequence of Proto-oncogene tyrosine-protein kinase Src (P12931 2-536 limits assumed): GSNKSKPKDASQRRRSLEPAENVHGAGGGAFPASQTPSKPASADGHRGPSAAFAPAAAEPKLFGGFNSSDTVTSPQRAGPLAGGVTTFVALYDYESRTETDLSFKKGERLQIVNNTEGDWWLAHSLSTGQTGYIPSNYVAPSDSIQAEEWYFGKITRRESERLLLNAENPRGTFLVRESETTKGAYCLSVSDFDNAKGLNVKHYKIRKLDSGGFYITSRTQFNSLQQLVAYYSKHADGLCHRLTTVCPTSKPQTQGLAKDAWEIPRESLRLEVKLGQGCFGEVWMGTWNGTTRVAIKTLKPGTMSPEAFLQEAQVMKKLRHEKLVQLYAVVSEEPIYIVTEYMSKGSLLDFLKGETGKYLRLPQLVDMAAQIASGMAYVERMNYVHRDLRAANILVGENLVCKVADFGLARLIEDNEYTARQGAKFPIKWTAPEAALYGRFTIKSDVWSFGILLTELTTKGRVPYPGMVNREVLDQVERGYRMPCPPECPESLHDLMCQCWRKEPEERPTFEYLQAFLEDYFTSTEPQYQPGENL
Sequence of Growth factor receptor-bound protein 2 (P62993 whole entry, the tested form may be a part): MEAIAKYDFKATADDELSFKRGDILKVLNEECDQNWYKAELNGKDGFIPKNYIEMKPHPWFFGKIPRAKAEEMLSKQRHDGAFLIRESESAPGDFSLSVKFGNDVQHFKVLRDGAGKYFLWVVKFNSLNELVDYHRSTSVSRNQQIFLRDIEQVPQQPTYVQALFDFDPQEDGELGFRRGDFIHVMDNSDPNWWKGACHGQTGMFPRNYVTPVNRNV

In the case of `CC(=O)N[C@@H](Cc1ccc(OP(=O)(O)O)cc1)C(=O)NCCc1nc(Cc2ccc(C(F)(F)F)cc2)no1`, the IC50 in assay [1], in assay [2] and in assay [3] was greater than 500 µM each time.

Consider `CC(=O)N[C@@H](Cc1ccc(OP(=O)(O)O)cc1)C(=O)NC(C)(C)c1nc(Cc2ccc(C(F)(F)F)cc2)no1`, for which the IC50 in assay [1] is 228 µM; in assay [2], 489 µM; in assay [3] it was greater than 500 µM.

On to `CC(=O)N[C@@H](Cc1ccc(OP(=O)(O)O)cc1)C(=O)NCc1nc(Cc2ccc(C(F)(F)F)cc2)no1`, for which the results for the 50% inhibitory concentration (IC50) in assay [1], in assay [2] and in assay [3] were 128 µM, greater than 500 µM and greater than 500 µM, respectively.

For the compound `CC[C@H](C)[C@H](NC(=O)[C@H](CCC(=O)O)NC(=O)[C@H](CCC(=O)O)NC(=O)[C@H](Cc1ccc(OP(=O)(O)O)cc1)NC(C)=O)C(N)=O`, the IC50 came to 530 µM in assay [1], 6 µM in assay [2] and 171 µM in assay [3].

As to `CC(=O)N[C@@H](Cc1ccc(OP(=O)(O)O)cc1)C(=O)N[C@@H](CCC(N)=O)c1nc(Cc2ccc(Cl)cc2Cl)no1`, the IC50 is 184 µM in assay [1], greater than 500 µM in assay [2] and greater than 500 µM in assay [3].

As to `CC(=O)N[C@@H](Cc1ccc(OP(=O)(O)O)cc1)C(=O)N[C@@H](CCC(N)=O)c1nc(CCc2ccccc2)no1`, the IC50 was greater than 500 µM in assay [1], 156 µM in assay [2] and greater than 500 µM in assay [3].

On to `CC(=O)N[C@@H](Cc1ccc(OP(=O)(O)O)cc1)C(=O)N[C@@H](CCC(N)=O)c1nc(Cc2ccccc2)no1`, for which the IC50 in assay [1] was greater than 500 µM; in assay [2], 72 µM; in assay [3], greater than 500 µM; in assay [4] it was 456 µM.

Regarding `CC(=O)N[C@@H](Cc1ccc(OP(=O)(O)O)cc1)C(=O)N[C@@H](CC(=O)O)C(=O)N[C@H](C(=O)N[C@@H](CC(C)C)C(N)=O)C(C)C` (Ac-[pY]DVL-NH2), the IC50 in assay [1] was determined as 328 µM; in assay [2], 261 µM; in assay [3] it was 389 µM.

Take `CC(=O)N[C@@H](Cc1ccc(OP(=O)(O)O)cc1)C(=O)N[C@@H](CC(N)=O)C(=O)N[C@@H](CCC(=O)O)C(=O)N[C@@H](CC(C)C)C(N)=O` (Ac-[pY]NEL-NH2): the IC50 is 422 µM in assay [1], 237 µM in assay [2] and 420 µM in assay [3].

What is called IC50 is the concentration that gives 50% inhibition. A high value points to lower potency.
